Shown are actives, neighbours in structure and some others; about 4.5% of the full set was active somewhere.
MrgX1 antag = antagonists of human MrgX1 receptor, primary screen, HEK293 cells, Fluo-4 calcium flux; B-score at 10 µM; Mas-related G-protein coupled receptor member X1 (Homo sapiens), Q96LB2; hit rate 1.3% among 310,000; BAM8-22 antagonism; stronger effect = lower value;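 active means calcium-response B-score plate-corrected more than 3 library SD below zero, starting fluorescence within 5 deviations, no agonist response on first addition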;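 further: peak minus trough fluorescence over baseline after final BAM8-22 challenge near maximal dose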
PHOSPHO1 inh = PubChem AID 1565; recombinant PHOSPHO1, absorbance phosphatase assay; hit rate 1.1% among 290,000; Phosphoethanolamine/phosphocholine phosphatase (Homo sapiens), Q8TCT1; inhibition, % at 13.3 µM; in the data active means inhibition above about 60%
Target sequence (Q8TCT1 whole entry, looked up): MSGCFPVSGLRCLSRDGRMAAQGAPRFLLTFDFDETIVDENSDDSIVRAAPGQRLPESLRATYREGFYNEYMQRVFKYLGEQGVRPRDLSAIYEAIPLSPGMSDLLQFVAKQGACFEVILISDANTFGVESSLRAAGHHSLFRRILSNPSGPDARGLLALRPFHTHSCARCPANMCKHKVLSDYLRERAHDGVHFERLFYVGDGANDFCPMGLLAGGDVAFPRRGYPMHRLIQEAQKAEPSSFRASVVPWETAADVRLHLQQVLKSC
MrgX1 allo act = positive allosteric modulators of MrgX1, primary screen, HEK293 cells, Fluo-4 calcium flux; hit rate 0.63% among 310,000; FDSS; stronger effect = higher value; Mas-related G-protein coupled receptor member X1 (Homo sapiens), Q96LB2; B-score at 10 µM;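 active means plate-corrected calcium response at least 3 library SD above typical, normal starting fluorescence, not activating the receptor alone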;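 further: compound read alongside a low EC10 to EC30 dose of BAM8-22 agonist; peak minus trough fluorescence over baseline measured at the second addition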
RGS4 act = RGS4 potentiators or activators, primary screen, cell-based, HEK293 M3R inducible RGS4, calcium flux. B-score at 10 µM. hit rate 0.92% among 310,000. carbachol calcium flux Fluo4; stronger effect = lower value;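 active means B-score of the integrated calcium signal more than 4 SD below the library mean, with starting fluorescence not abnormally high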;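 further: negative B-score means reduced calcium response which marks RGS4 activation or potentiation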
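Material: Inducible-RGS4 HEK293 cells carrying M3 receptor; also added: carbachol at ECmax as muscarinic agonist stimulus; incubation: compound preincubation 20 min at room temperature before agonist; signal: Fluo4-AM (2 µM) calcium-flux fluorescence, kinetic read; measure: integrated calcium ratio converted to B score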
MrgX1 ag = agonists of human MrgX1 receptor, primary screen, HEK293 cells, Fluo-4 calcium flux; AID 588627, 2011; Mas-related G-protein coupled receptor member X1 (Homo sapiens), Q96LB2; B-score at 10 µM; Fluo-4 calcium fluorescence, agonist mode; stronger effect = higher value; hit rate 0.44% among 310,000;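 active means calcium response B-score plate-corrected fluorescence ratio at least 3 library SD, with starting fluorescence B-score inside 5 SD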
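Test system: HEK293 cells stably expressing human MrgX1 receptor; amount: 15,000 cells per well; doses: compound delivered in addition one of three; times: overnight plating before 1 h dye loading; detection: Fluo-4 NW calcium-flux fluorescence, kinetic read; read-out basis: B-scored fluorescence response ratio; controls: positive and negative controls per plate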
RGS4 inh = RGS4 inhibitors, primary screen, cell-based, HEK293 M3R inducible RGS4, calcium flux; hit rate 0.45% among 310,000; Fluo-4 calcium flux; stronger effect = higher value; triggered by carbachol at its EC20; AID 463165, 2010; Regulator of G-protein signaling 4 (Homo sapiens), P49798; B-score at 10 µM;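 active means B-score, a plate-corrected calcium signal, over three deviations above library mean, with baseline fluorescence within five deviations of library mean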;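 further: RGS4 expression induced by doxycycline in cells with stable M3 receptor; B-score is computed from the integrated fluorescence ratio over baseline after carbachol; higher B-score means a larger calcium signal and so more RGS4 inhibition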
Target sequence (P49798 whole entry, looked up): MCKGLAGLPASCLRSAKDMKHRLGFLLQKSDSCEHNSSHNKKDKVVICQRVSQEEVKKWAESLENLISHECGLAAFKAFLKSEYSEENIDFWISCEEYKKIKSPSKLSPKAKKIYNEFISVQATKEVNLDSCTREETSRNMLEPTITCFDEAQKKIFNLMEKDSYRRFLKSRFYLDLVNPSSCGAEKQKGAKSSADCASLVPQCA
Starred values were filed as active, the others as inactive; i = inactive; / = no result shown.

SMILES	MrgX1 antag	PHOSPHO1 inh	MrgX1 allo act	RGS4 act	MrgX1 ag	RGS4 inh
CCOCCCNC(=S)Nc1ccc(S(N)(=O)=O)cc1	i	87.9*	i	i	i	i
CCC1(C(=O)c2ccccc2)C(c2ccc([N+](=O)[O-])cc2)C1(C(=O)OC)C(=O)OC (stereo not drawn)	i	-14.4	i	i	26.8*	i
CCN(CC)C(=O)c1ccccc1NS(=O)(=O)c1cccs1	i	32.2	i	i	i	i
CC(C(=O)c1ccc(-c2ccccc2)cc1)[n+]1ccccc1 (stereo not drawn)	i	20.6	i	i	i	i
CC1S/C(=N/N=C/c2cccs2)NC1=O (stereo not drawn)	i	3.4	i	i	i	i
O=C(NCc1ccccc1)C1CC(=O)N(C2CCCCC2)C1 (stereo not drawn)	i	12.6	i	i	i	i
O=[N+]([O-])c1ccc(-c2nc(-c3cccs3)c(-c3cccs3)[nH]2)cc1	i	37.3	i	-8.95*	i	i
CC1CC(=O)Nc2ccccc2N1S(=O)(=O)c1cccc(Cl)c1 (stereo not drawn)	i	-7.9	i	i	i	i
COc1cc(C(=S)N2CCCC2)cc(OC)c1O	i	75.5*	i	i	i	i
CC(C)(C)CC(=O)NCc1cccs1	i	60.0*	i	i	i	i
CCOC(=O)C1CCN(S(=O)(=O)CCNC(=O)c2ccc(F)cc2)CC1	i	/	i	i	i	i
S=P(c1ccc(N2CCOCC2)cc1N1CCOCC1)(N1CCOCC1)N1CCOCC1	/	85.4*	/	/	/	/
Cc1cc(NC(=O)CSc2nc(-c3ccccc3)nc3c2c(=O)n(C)c(=O)n3C)no1	i	15.8	i	i	i	i
O=C(/C=C/c1cccs1)NC(=S)NNC(=O)c1ccccc1O	i	-31.5	i	i	62.6*	i
CCc1ccc(CN2CCC(Oc3ccc(C(=O)N4CCCCC4)cc3)CC2)cc1	i	32.2	i	-7.18*	i	i
COc1ccc(CCNC(=O)CCC(=O)NC2CCCC(C)C2C)cc1OC (stereo not drawn)	i	/	i	i	i	i
Cc1cc(-c2ccccc2)n2nc(N)nc2n1	i	14.9	i	i	i	i
COc1ccc2c(C)cc3n[nH]c(=S)n3c2c1	i	66.8*	i	i	i	i
CCCCN(C)CC(O)Cn1cc(/C=C/C(=O)c2ccc(C)cc2)c2ccccc21 (stereo not drawn)	-5.43*	41.5	i	i	i	i
CC(C)[C@H](NC(=O)c1ccccc1Cl)C(=O)NC1CCCCCC1	i	-29.3	i	i	i	i
N=c1oc2ccc(Br)cc2cc1C(=O)NCc1ccc(F)cc1	i	25.0	i	i	i	i
COc1ccc(N(CC(=O)NCc2ccc(C)cc2)S(=O)(=O)c2c(C)noc2C)cc1	i	38.5	i	i	i	i
Cc1nn(-c2ccccc2)c(N)c1Sc1cccc([N+](=O)[O-])c1	i	-29.5	i	i	i	i
Clc1ccc(CSc2snnc2-c2ccccc2)cc1	i	-4.0	i	-7.25*	i	i
COc1cc(C(=O)N/N=C/c2ccc(OC(=O)c3ccccc3Cl)cc2)ccc1O	i	6.1	i	-10.5*	i	i
SMILES	MrgX1 antag	PHOSPHO1 inh	MrgX1 allo act	RGS4 act	MrgX1 ag	RGS4 inh
COc1cc(/C=C2/SC(=Nc3ccc(O)cc3)NC2=O)ccc1O	-5*	55.2	i	i	i	i
O=C(NCCc1csc(-c2cccnc2)n1)c1ccc(Cl)cc1	i	35.7	i	i	i	i
Cc1cc(/C=c2/sc3nc4ccccc4n3c2=O)c(C)n1-c1ccccn1	i	75.2*	i	i	i	i
O=C(NCc1cnc2ccccn12)C1CCC(=O)N(Cc2ccccc2F)C1 (stereo not drawn)	i	65.8*	i	i	i	i
COc1ccc(NC(=O)COC(=O)c2ccc(-n3cnnn3)cc2)cc1Cl	i	/	i	i	i	i
CC(/C=C1\SC(=S)N(c2ccc(C(=O)O)cc2)C1=O)=C\c1ccccc1	-9.62*	41.8	i	-8.44*	i	i
CN(C)CC#CCC(O)(c1ccccc1)C1CCCCC1 (stereo not drawn)	i	35.6	i	i	i	i
Cc1ccc(S(=O)(=O)N(CC(=O)Nc2cccc(N(C)S(C)(=O)=O)c2)c2ccc(Cl)c(Cl)c2)cc1	i	15.2	i	-10.6*	i	i
CS(=O)(=O)N(CC(=O)NCc1ccccc1)c1ccc(Cl)cc1	i	24.7	i	i	i	i
COc1ccc(-c2oc3ccccc3c2C(=O)OCc2ccc(O)cc2)cc1	i	-13.0	i	i	i	i
COCCCNC(=S)NC1CC2CCCC(C1)N2Cc1cccs1 (stereo not drawn)	i	68.7*	i	i	i	i
Cc1ccc(NC(=O)CSCc2cc(=O)n3ccsc3n2)cc1	i	-5.0	i	i	i	i
CCC(C)(C)C1CCC(=NNC(=S)Nc2ccccc2)CC1 (stereo not drawn)	i	-0.7	i	i	i	i
S=c1[nH]nc(-c2cccnc2)n1/N=C/c1ccccc1	i	23.9	i	i	i	i
CCCN(CC(=O)Nc1cc(Cl)ccc1Cl)C(=O)c1ccccc1SCC(=O)N1CCCC1	i	/	i	i	i	i
Nc1c(C(=O)c2ccccc2)sc2nsc(SCCN3CCCC3)c12	i	6.1	i	i	i	i
C=CCN(c1ccccc1C(=O)O)S(=O)(=O)/C=C/c1ccccc1	i	19.2	i	i	i	i
Cc1cc(/C=N\NC(=O)CC(=O)NC2CCCCC2)c(C)n1-c1cccc(Cl)c1Cl	-6.31*	-6.8	i	i	i	i
O=C(CSc1ccccn1)N1CCN(c2cccc(Cl)c2)CC1	i	82.6*	i	i	i	i
Cc1ccc2c(c1)C1CN(C)CCC1N2CC(=O)N(C)c1ccccc1 (stereo not drawn)	i	83.4*	i	i	i	i
Cc1ccc(C)c(S(=O)(=O)N2CCCOC2CNC(=O)C(=O)NCCC2=CCCCC2)c1 (stereo not drawn)	i	18.3	i	i	i	i
O=S(=O)(Nc1c(S(=O)(=O)c2ccccc2)c2nc3ccccc3nc2n1C1CCCCC1)c1ccccc1	i	-14.7	i	-10.2*	i	i
